Activity calls are given as the source filed them. The rule behind the calls is not given here.
Legend:
[1] = molecular target: T1, Tyrosine-protein phosphatase non-receptor type 1 (Homo sapiens, UniProt P18031); assay: Inhibition of PTP1B (unknown origin) assessed as decrease in p-nitrophenolate formation using pNPP as substrate by Dixon plot analysis
T1 sequence (P18031 whole entry): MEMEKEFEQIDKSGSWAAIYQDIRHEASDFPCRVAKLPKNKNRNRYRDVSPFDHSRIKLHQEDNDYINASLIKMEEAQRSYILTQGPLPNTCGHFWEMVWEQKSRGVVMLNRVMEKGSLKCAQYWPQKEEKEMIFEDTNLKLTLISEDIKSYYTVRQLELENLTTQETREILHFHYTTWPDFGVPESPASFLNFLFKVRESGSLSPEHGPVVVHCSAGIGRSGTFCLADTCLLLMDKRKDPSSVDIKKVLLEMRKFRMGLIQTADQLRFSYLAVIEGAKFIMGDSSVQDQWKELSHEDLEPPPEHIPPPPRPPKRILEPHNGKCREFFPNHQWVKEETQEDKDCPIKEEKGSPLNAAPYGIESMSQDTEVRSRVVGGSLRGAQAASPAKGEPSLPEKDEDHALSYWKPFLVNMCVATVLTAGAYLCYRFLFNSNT
Summary of the method: (§1)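 Kinetic analysis of human recombinant PTP1B with p-NPP substrate, run at several inhibitor levels. Ki was obtained from Dixon plots, and the inhibition mode from Lineweaver–Burk plots.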

[2] = molecular target: T1, Tyrosine-protein phosphatase non-receptor type 1; assay: Inhibition of PTP1B (unknown origin) assessed as decrease in p-nitrophenolate formation using pNPP as substrate incubated for 15 mins by spectrophotometric method
[3] = molecular target: T2, Tyrosine-protein phosphatase non-receptor type 1 (Homo sapiens) (UniProt P18031); assay: Noncompetitive inhibition of PTP1B (unknown origin) assessed as decrease in p-nitrophenolate formation using pNPP as substrate by Lineweaver-Burk plot analysis; summary of the method: as §1
T2 sequence (whole entry): T1 sequence (P18031 whole entry)

[4] = Antioxidant activity assessed as DPPH radical scavenging activity; assay type: functional

Structure (SMILES) | IC50 [2] | also measured
Oc1ccc([C@@H]2Oc3ccc(/C=C/c4cc(O)cc(O)c4O)cc3[C@H]2c2cc(O)cc(O)c2O)cc1 | 1.9 µM | Ki [1]: 0.92 µM; inhibition [3]: Active
Oc1ccc(/C=C/c2cc(O)cc(O)c2)cc1 [RESVERATROL] | > 50 µM | –
COc1cc(/C=C/C(=O)O[C@H]2[C@H](Oc3c(O)cc(O)cc3/C=C/c3ccc(O)cc3)O[C@H](CO)[C@@H](O)[C@@H]2O)ccc1O | > 50 µM | –
COc1cc(/C=C/C(=O)O[C@@H]2[C@@H](O)[C@H](Oc3c(O)cc(O)cc3/C=C/c3ccc(O)cc3)O[C@H](CO)[C@H]2O)ccc1O | 27.4 µM | –
COc1cc([C@@H]2CC(=O)Oc3cc(O)c(O[C@@H]4O[C@H](CO)[C@@H](O)[C@H](O)[C@H]4O)c(/C=C/c4ccc(O)cc4)c32)ccc1O | > 50 µM | –
C[C@@H]1O[C@@H](Oc2c(O)cc(O)cc2/C=C/c2ccc(O)cc2)[C@H](O)[C@H](O)[C@H]1O | > 50 µM | –
OC[C@H]1O[C@@H](OC[C@H]2O[C@@H](Oc3c(O)cc(O)cc3/C=C/c3ccc(O)cc3)[C@H](O)[C@@H](O)[C@@H]2O)[C@H](O)[C@@H](O)[C@@H]1O | > 50 µM | –
OC[C@H]1O[C@@H](Oc2c(O)cc(O)cc2[C@H]2c3c(cc(O)c(O[C@@H]4O[C@H](CO)[C@@H](O)[C@H](O)[C@H]4O)c3/C=C/c3ccc(O)cc3)O[C@@H]2c2ccc(O)cc2)[C@H](O)[C@@H](O)[C@@H]1O | > 50 µM | –
CC(=O)OC[C@H]1O[C@@H](Oc2c(O)cc(O)cc2/C=C/c2ccc(O)cc2)[C@H](O)[C@@H](O)[C@@H]1O | > 50 µM | –
O=C(O[C@H]1[C@H](Oc2c(O)cc(O)cc2/C=C/c2ccc(O)cc2)O[C@H](CO)[C@@H](O)[C@@H]1O)c1cc(O)c(O)c(O)c1 | > 50 µM | –
O=C(O)c1cc(O)cc(O)c1C(=O)Cc1ccc(O)cc1 | > 50 µM | –
CC(=O)O[C@@H]1[C@@H](O)[C@H](Oc2c(O)cc(O)cc2/C=C/c2ccc(O)cc2)O[C@H](CO)[C@H]1O | 37.6 µM | –
Oc1ccc(/C=C/c2cc(O)cc(O)c2O)cc1 | 12.1 µM | IC50 [4]: 400 µM
O=COC[C@H]1O[C@@H](Oc2c(O)cc(O)cc2/C=C/c2ccc(O)cc2)[C@H](O)[C@@H](O)[C@@H]1O | > 50 µM | –
OC[C@H]1O[C@@H](Oc2c(O)cc(O)cc2/C=C/c2ccc3c(c2)[C@@H](c2cc(O)cc(O)c2O[C@@H]2O[C@H](CO)[C@@H](O)[C@H](O)[C@H]2O)[C@H](c2ccc(O)cc2)O3)[C@H](O)[C@@H](O)[C@@H]1O | 34.9 µM | –
Oc1ccc(/C=C/c2cc(O)cc(O)c2O[C@@H]2OC[C@@H](O)[C@H](O)[C@H]2O)cc1 | > 50 µM | –
OC[C@H]1O[C@@H](Oc2c(O)cc(O)cc2/C=C/c2ccc(O)cc2)[C@H](O)[C@@H](O)[C@@H]1O | > 50 µM | IC50 [4]: 40000 µM
Oc1ccc([C@H]2Oc3ccc(/C=C/c4cc(O)cc(O)c4O)cc3[C@@H]2c2cc(O)cc(O)c2O)cc1 | 2.1 µM | Ki [1]: 1.02 µM; inhibition [3]: Active
OC[C@H]1O[C@@H](Oc2c(O)cc(O)cc2/C=C/c2ccc3c(c2)[C@H](c2cc(O)cc(O)c2O[C@@H]2O[C@H](CO)[C@@H](O)[C@H](O)[C@H]2O)[C@@H](c2ccc(O)cc2)O3)[C@H](O)[C@@H](O)[C@@H]1O | 32.2 µM | –

Source: ChEMBL document CHEMBL4602658, “Stilbenes with Potent Protein Tyrosine Phosphatase-1B Inhibitory Activity from the Roots of Polygonum multiflorum” (J Nat Prod, 2020)
